Bioassay records: PubChem, Broad Institute
In the library only some 2.2% were active in any assay of this set; here they are far more common.
DYRK1A inh: Dyrk1A (rat) kinase inhibition | Q63470 | inhibition, % at 12.5 µM | 0.43% of 310,000 active | AID 504441 | ADP-Glo luminescence, NFATc1 peptide; in the data active = inhibition above about 50%;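 also: plate controls were vehicle with enzyme for no effect and no enzyme for full effect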
Rtt109 Vps75: blocks Candida albicans Rtt109/Vps75 acetyltransferase activity. inhibition, % at 34.9 µM. Q5AAJ8. purified Rtt109/Vps75, ThioGlo CoA-SH fluorescence, 4 h. 0.16% of 330,000 active. AID 540336;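 active = inhibition of at least 50% in every replicate; inconclusive = best replicate reaches 50% inhibition but some replicates fall short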
Target sequence (Q5AAJ8 whole entry, looked up): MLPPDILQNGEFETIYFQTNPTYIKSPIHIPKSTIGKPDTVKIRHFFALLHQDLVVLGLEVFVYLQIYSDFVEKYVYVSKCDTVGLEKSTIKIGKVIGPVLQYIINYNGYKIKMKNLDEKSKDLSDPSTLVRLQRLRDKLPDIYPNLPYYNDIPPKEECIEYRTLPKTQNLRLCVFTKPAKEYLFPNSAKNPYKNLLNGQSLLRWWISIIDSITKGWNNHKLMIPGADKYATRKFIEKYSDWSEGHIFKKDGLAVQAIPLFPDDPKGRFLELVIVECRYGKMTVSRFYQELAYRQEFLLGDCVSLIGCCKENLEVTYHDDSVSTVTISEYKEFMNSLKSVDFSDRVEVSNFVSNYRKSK
CAL PDZ FP-1: inhibitors of human CAL PDZ peptide binding; Q9HD26; purified CAL PDZ, TMR-peptide fluorescence polarization, 1 h; inhibition, % at 20 µM; 0.02% of 330,000 active;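 active = highest replicate inhibition of at least 40%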;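 also: plate controls were DMSO neutral control wells for no effect and unlabeled competitor peptide control wells for full effect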
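material = purified tagged CAL PDZ domain construct (CerCALP) | buffer or medium = sodium phosphate/NaCl buffer pH 7.4 with TCEP, IgG, Thesit | reagent = TMR-labelled reporter peptide T*-PRC34 bound in PDZ groove | incubation = 1 h room-temperature incubation prior to read | measured by = fluorescence polarization (mP) | evaluation = percent inhibition from loss of millipolarization | control set = unlabelled peptide and DMSO controls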
CDK5 p35 inh: CDK5/p35 (human) kinase inhibition. Q00535+Q15078. Recombinant CDK5/p35, ADP-Glo luminescence, 60 min. inhibition, % at 10 µM. 0.01% of 330,000 active. AID 488839;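 active = highest replicate inhibition of at least 50% and at least 75% of replicates reaching 50%; inconclusive = only one of the two criteria met; inactive = both criteria failed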;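 also: plate controls were DMSO neutral control for no effect and GW8510 at 10 µM for full effect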
CAL PDZ FP-2: blocks peptide binding to the human CAL PDZ domain; Q9HD26; purified CAL PDZ, TMR-peptide fluorescence polarization, 1 h; inhibition, % at 24.9 µM; 0.92% of 300,000 active; AID 602252;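 active = mean inhibition of at least 30% with at least half of replicates also reaching 30%; inconclusive = no clear call, values can overlap the other calls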;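 also: 0% = DMSO neutral control and 100% = excess unlabeled competitor peptide PRC23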
dFosB act-1: mouse delta FosB homodimer activation; 0.99% of 340,000 active; purified delta FosB, TAMRA-CDK5 oligo fluorescence polarization; percent of positive-control signal above neutral wells; activation, % at 25 µM; P13346;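 active = mean activation above about 17%, with every replicate also reaching it, limit read from the data, passing the limit was not always enough; inconclusive = only one of the two conditions met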
dFosB act-2: activators of mouse delta FosB homodimer DNA binding. purified delta FosB, TAMRA-CDK5 oligo fluorescence polarization; normalised: neutral wells 0, positive control 100. shares compounds with dFosB act-1. activation, % at 24.9 µM. AID 588690. 2,400 tested, under 10 active;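 active = highest replicate activation at or above 34% and every replicate reaching that threshold; inconclusive = meets only one of the two criteria; inactive = meets neither criterion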;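 also: higher polarization means more probe DNA bound by delta FosB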
Numbers without * were called inactive; ? = inconclusive; nt = no result given; + = active, no number.

SMILES	DYRK1A inh	Rtt109 Vps75	CAL PDZ FP-1	CDK5 p35 inh	CAL PDZ FP-2	dFosB act-1	dFosB act-2
COCCN(C(=O)COc1ccccc1)c1nnc(-c2cccnc2)s1	1.8	-4.1	nt	0.5	-6.2	32.4*	6.6
CCOC(=O)C1=CN(Cc2cccc(F)c2)S(=O)(=O)N(C)C1c1ccc2ccccc2c1 (stereo not given)	-2.7	1.8	1.2	-2.2	-1.0	-14.4	nt
CC(=O)c1ccc(C(=O)Nc2ccc3c(c2)C(=O)NC3=O)cc1	-2.2	-23.6	-1.6	-0.6	nt	31.7*	0.1
Cc1cccc(-n2nnnc2SCC(=O)N(CC(C)C)c2c(N)n(CC(C)C)c(=O)[nH]c2=O)c1	-0.1	-17.5	-1.5	-0.2	2.4	31.6*	6.4
COc1cc2c(cc1OC)-c1cc(Nc3ccc(F)cc3)nc(=O)n1CC2	6.0	-5.1	-6.0	-1.1	-1.0	37.3*	2.5
Cc1ccc(OCCn2c(C)c(/C=N/n3cnnc3)c3ccccc32)cc1	-0.8	-4.0	-3.2	0.0	-2.0	31.2*	4.9
CC1CN(C(=O)CSc2cn(CC(=O)N3CCOCC3)c3ccccc23)CC(C)O1 (stereo not given)	5.9	3.8	0.2	0.7	3.1	-2.8	nt
Cn1c(=O)c([N+](=O)[O-])c(NCc2ccccc2)c2ccccc21	-0.2	10.0	-2.8	0.8	-1.8	-2.2	nt
CCOc1ccc(-c2c(C(=O)N/N=C/c3sccc3C)nnn2-c2nonc2N)cc1	7.2	2.6	-2.0	-0.1	-5.1	21.7*	-0.9
Cc1ccc(NC(=O)c2cc(-c3ccccc3O)n[nH]2)cc1Cl	-1.5	-1.8	-0.2	-1.3	-3.5	40.7*	-6.5
COc1cc(-c2cc(C(=O)Nc3cc(S(=O)(=O)N4CCOCC4)ccc3C)c3ccccc3n2)cc(OC)c1OC	9.1	-7.8	-3.5	1.1	0.8	43.5*	2.3
O=C(O)CC(CNS(=O)(=O)c1ccccc1)c1ccccc1 (stereo not given)	0.9	-1.9	-3.0	0.2	2.7	-9.7	nt
C[C@H](CO)N1C[C@H](C)[C@H](CN(C)Cc2ccccc2)Oc2c(NC(=O)Nc3ccc(F)cc3)cccc2C1=O	17.4	1.5	-0.4	1.7	-0.6	-7.8	nt
O=C(Nc1ccc2c(c1)OCCO2)N1CCN(Cc2ccccc2)CC1	nt	2.0	0.6	0.9	-1.8	-4.1	nt
COc1cc(NC(=O)CSc2nc(C3CC3)nc3ccccc23)cc(OC)c1	0.7	2.1	-1.0	-1.0	-1.2	87.7*	3.8
C#CCOCCOCCOCCNc1nc(N2CCN(C(=O)[C@H](CCCCN)n3cc([C@@H](N)C(C)CC)nn3)CC2)nc(N2CCN(C(=O)[C@H](Cc3ccc(O)cc3)n3cc([C@@H](N)CC(C)C)nn3)CC2)n1 (stereo not given in full)	3.9	-5.2	-0.3	0.9	0.3	-0.6	nt
CCOC(=O)/C=C/C(=O)Nc1ccc(S(=O)(=O)Nc2c(C)cc(C)cc2C)cc1	0.7	-9.6	0.4	0.3	2.7	19.9*	6.2
COc1cc(OC)c(C(=O)Nc2ncn[nH]2)cc1OC	-0.2	6.6	-3.3	-1.5	-6.7	8.2	nt
CCc1ccc(C(=O)CN2C(=O)NC(C)(CCc3ccccc3)C2=O)cc1 (stereo not given)	-7.5	0.8	-9.3	-0.9	nt	-13.1	nt
COc1ccc(S(=O)(=O)N2Cc3ccccc3CC2C(=O)O)cc1 (stereo not given)	-1.2	-4.9	-0.1	-1.5	-0.2	-4.0	nt
COc1ccc(C(=O)Nc2ccc(/C(C)=N/NC(=O)c3ccncc3)cc2)cc1	1.5	-4.4	-0.6	1.1	-4.8	39.8*	-7.0
Cn1nnc(NC(=S)NC(=O)c2ccc(-c3ccc(Br)cc3)o2)n1	-1.2	-2.5	0.7	1.1	-0.7	32.8*	1.0
NC(=O)CC(NC(=O)c1ccc(Br)cc1)c1ccc(NC2CCCCCC2)c([N+](=O)[O-])c1 (stereo not given)	28.3	-5.5	-0.3	-0.1	-6.5	-8.5	nt
CCN(CC)S(=O)(=O)c1ccc(-c2nnc(SCC(=O)Nc3ccc(OC)cc3)o2)cc1	1.8	3.3	0.8	-4.2	-2.8	107.5*	1.1
Cc1cccc(C)c1NC(=S)NCc1ccccc1	-6.6	1.5	-3.4	0.5	-4.0	-0.7	nt
NC(=O)c1nc[nH]c1C(=O)Nc1cccc(NC(=O)c2cccc(C(F)(F)F)c2)c1	1.1	-1.7	-1.3	1.6	-2.4	27.4*	6.5
Cc1ccc(S(=O)(=O)N2CCOCC2)cc1NC(=O)CNC(C)c1ccccc1 (stereo not given)	nt	0.7	0.4	0.1	nt	-3.5	nt
